Bioassay records from PubChem.
Compounds with a hit are over-represented: about 1.9% of the library has one in this group of screens.
CHRM5 agonist – CHRM5 agonism in calcium assay. P08912. CHO-K1 hM5 cells, Fluo-8 calcium fluorescence; 0% DMSO wells, 100% maximal acetylcholine response. activation, % at 3 µM. 360,000 compounds, 0.19% hits. AID 624037;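 active = activation above the run's mean over test compounds plus 3 SD, cut at about 23% in these data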;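 note: signal is peak over basal fluorescence ratio across the kinetic read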
CHRM5 antagonist – blocks acetylcholine activation of human M5 receptor | AID 624040 | 360,000 compounds, 0.59% hits | inhibition, % at 3 µM | P08912 | CHO-hM5 cells, Fluo-8 calcium fluorescence, ACh EC80;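 active = inhibition above a per-plate cutoff, the mean of that plate's test compounds plus 3 SD, cut at about 27% in these data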;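 note: 0% = acetylcholine EC80 with DMSO and 100% = DMSO without agonist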
CHRM4 antagonist – CHRM4 antagonism in calcium assay. CHO-hM4 cells, ACh EC80, Fluo-8 calcium fluorescence. inhibition, % at 3 µM. 360,000 compounds, 0.73% hits. AID 624125;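 active = inhibition above its plate's cutoff, the mean inhibition of sample wells plus 3 SD, cut at about 27% in these data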;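 note: 0% = acetylcholine EC80 with DMSO and 100% = DMSO without agonist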
Target sequence (P08173 whole entry, looked up): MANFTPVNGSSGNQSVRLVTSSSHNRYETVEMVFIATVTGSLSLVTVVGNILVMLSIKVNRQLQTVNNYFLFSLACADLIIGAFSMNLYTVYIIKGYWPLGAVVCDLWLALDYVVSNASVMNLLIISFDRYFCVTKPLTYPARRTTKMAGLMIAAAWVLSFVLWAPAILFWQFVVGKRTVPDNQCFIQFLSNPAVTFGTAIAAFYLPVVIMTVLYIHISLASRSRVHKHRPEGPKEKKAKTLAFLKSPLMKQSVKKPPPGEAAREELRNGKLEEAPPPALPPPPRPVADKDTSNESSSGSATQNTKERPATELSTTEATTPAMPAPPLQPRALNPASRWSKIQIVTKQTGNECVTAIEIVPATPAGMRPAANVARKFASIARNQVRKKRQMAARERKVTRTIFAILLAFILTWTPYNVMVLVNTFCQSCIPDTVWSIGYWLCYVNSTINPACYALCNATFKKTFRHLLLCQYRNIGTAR
CHRM4 agonist – CHRM4 agonism in calcium assay. activation, % at 3 µM. CHO-K1 hM4/Gqi5, Fluo-8 calcium fluorescence; vehicle 0%, full acetylcholine response 100%. AID 624127. 360,000 compounds, 0.14% hits. P08173;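 active = activation above the run mean over all test wells plus 3 SD, cut at about 32% in these data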;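 note: peak over basal fluorescence ratio per well then scaled between controls; 0% = DMSO wells and 100% = acetylcholine at EC100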
CHRM5 PAM – CHRM5 positive allosteric modulation. AID 624038. activation, % at 3 µM. CHO-K1 hM5, Fluo-8 calcium, ACh EC20 PAM; 0% = ACh EC20, 100% = ACh EC100. 360,000 compounds, 0.3% hits. P08912;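 active = activation above the run cutoff, the mean activation of all test compounds plus 3 SD, cut at about 18% in these data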
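System: CHO-K1 cell line with stable human muscarinic M5 receptor expression | Also added: EC20 acetylcholine as agonist stimulus | Compound: One concentration, 3 µM final (nominal) | Timing: Fluo-8 loading 80 min at 37 °C plus 30 min room temperature | Measured by: Fluo-8 calcium dye fluorescence, kinetic read | Read-out basis: % activation, ACh-normalized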
M4 PAM – CHRM4 positive allosteric modulation; P08173; CHO-K1 hM4/Gqi5, Fluo-8 calcium fluorescence, ACh EC20; 0% = ACh EC20, 100% = maximal ACh; activation, % at 3 µM; 360,000 compounds, 0.4% hits; AID 624126;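 active = activation above its plate's cutoff, the mean activation of sample wells plus 3 SD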
The depositor's hits bear a star.

SMILES	CHRM5 agonist	CHRM5 antagonist	CHRM4 antagonist	CHRM4 agonist	CHRM5 PAM	M4 PAM
O=C1NC[C@@H](Cc2cccc3ccccc23)N(CC2CCCCC2)C1=O	1.7	-17.4	-0.8	0.6	22.4*	6.6
O=C(O)c1ccccc1C(=O)Nc1nc(-c2ccc3ccccc3c2)cs1	-2.9	8.7	3.1	-2.2	4.5	23.5*
COc1cccc(-c2ccc(NC(=O)C3CCCN(Cc4cnn(C(C)C)c4)C3)cc2)c1 (stereo unspecified)	-3.7	0.9	3.3	20.3	-35.2	-10.3
O=C(Cc1cccc(C(F)(F)F)c1)OCN1C(=O)c2ccccc2C1=O	-4.3	-0.5	-9.3	-1.2	6.4	-3.5
N#C/C(=C\c1ccc(N2CCOCC2)o1)C(=O)NCCc1ccccc1	47.0*	16.1	3.1	34.5*	-22.9	-12.9
C=CCC1(C)C(=O)N(c2ccccc2)c2ccccc21 (stereo unspecified)	-2.1	-4.0	1.2	-2.5	1.8	0.5
CCCCCC(=O)N1C[C@@H](n2cc(-c3ccc(F)cc3)nn2)[C@H](O)C[C@@H]1c1ccc(OC)cc1	-0.8	15.5	-0.1	3.2	-2.8	-5.5
Cn1c(-c2ccc3c(c2)OCO3)cnc1NCc1ccccc1	-7.6	0.6	11.3	0.7	-6.2	-12.9
CCN(CC)S(=O)(=O)c1ccc(NC(=O)c2cc(-c3cccs3)nc3ccccc23)cc1	-1.0	16.8	0.2	6.2	-9.5	-2.2
C[N+](C)(C)C/C=C1/COCO1	100.0*	92.0*	9.1	42.0*	-15.6	-2.8
Nc1c(C(=O)O)sc2nc(-c3ccccc3)cc(-c3ccc(Cl)cc3)c12	0.8	14.3	-2.8	-0.6	-1.6	-11.0
CC(C)c1ccc(NC(=O)C2CC(=O)N(C3CCCC3)C2)cc1 (stereo unspecified)	-3.5	5.6	-19.1	4.1	-2.6	18.3*
O=C(CCCOc1ccccc1)Nc1nccs1	0.7	-1.5	1.2	1.1	-2.3	18.6
COc1ccc(C(=O)N/C(=C\c2ccccc2)C(=O)N2CCOCC2)cc1	-0.9	-6.5	-10.0	2.2	-4.1	19.3*
O=C(NCc1cnn(-c2ccc(F)cc2)c1)C1CCC(=O)N(C2CC2)C1 (stereo unspecified)	-3.6	7.6	6.1	0.0	5.1	-6.2
CCOc1cc(S(=O)(=O)NCc2ccncc2)ccc1Cl	5.5	60.0*	36.0*	22.8	-15.3	-15.8
Cc1cc(C(F)F)n2nc(C(=O)Nc3cc(C)on3)nc2n1	-1.0	-11.3	4.2	1.2	5.3	27.8*
COc1ccc(C/C(C)=N/NC(=O)c2ccc(Cl)cc2)cc1	4.1	-5.4	-0.1	1.4	-3.1	1.3
CCCCCCCC[n+]1cccc(C(=O)N(CC)CC)c1	-8.2	-0.8	-1.2	0.7	-1.0	-8.7
COc1ccc(CN(C)C(=O)c2ccc(NS(=O)(=O)c3ccc(F)cc3)cc2)c(OC)c1	0.5	2.9	13.3	3.4	-9.0	-9.0
Cc1cccc(C2(c3cccc(C)c3)CC2C(=O)Nc2ccc([N+](=O)[O-])cc2O)c1 (stereo unspecified)	2.0	32.8*	27.2*	6.8	-21.4	-13.1
CS(=O)(=O)N(CC(=O)NC1CC2CCC1C2)c1cccc(C(F)(F)F)c1 (stereo unspecified)	-3.0	1.3	0.1	1.4	-0.4	-3.1
C[C@@]12C(=O)Nc3cc(F)ccc3C(=O)N1[C@H]1c3ccccc3OC[C@@H]1[C@@H]2c1ccccc1	-3.1	11.8	73.3*	3.5	-36.3	-21.4
CSc1ncccc1C(=O)N1CCC(C)(C(=O)O)C1 (stereo unspecified)	-0.9	-8.4	-10.8	0.1	0.5	3.3
CCOC(=O)CC(=O)CSc1nnc2sc3ccccc3n12	-8.8	-14.7	-15.8	6.4	34.7*	-0.9
O=C(CN1CCN(Cc2ccc(F)cc2)C1=O)NC1CCCC1	-2.8	2.1	7.8	-0.1	-0.3	-13.3
O=C(/C=C/c1ccc(F)cc1)NC(=S)Nc1ccccc1C(=O)NC1CCCCC1	0.8	8.8	0.4	0.1	21.1*	-4.5
O=C1CCC(=O)N1c1ccc(NC2CCN(Cc3ccccc3)CC2)c([N+](=O)[O-])c1	-19.3	5.0	8.2	-0.2	-1.4	-24.2
